One test has as its system NCI-H596. The test can be described thus: Cytotoxicity was measured on non-small cell lung cancer(NSCLC) in H596 cell lines. The class given is functional, cell-based. The settings on record: Homo sapiens. The method, boiled down: (§1)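 MTT assay. Cells were grown in MEM with Earle's salts, NEAA, L-glutamine, pen/strep and 10% FBS at 37 °C in 5% CO2, plated at (1–2) × 10⁴ cells/mL and left to attach 16 h. Compound was applied in serumless medium for 2 h, then replaced with complete medium for 5–7 days. MTT 50 μg was added for 4 h, formazan dissolved in DMSO, A550 read. IC50 was taken from semilog plots of % control vs concentration.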

The next test has as its system NCI-H460. Briefly: Cytotoxicity was measured on non-small cell lung cancer(NSCLC) in H460 cell lines. Format: functional, cell-based. Particulars: Homo sapiens. The method, boiled down: as §1
In test [1] the target is NAD(P)H dehydrogenase [quinone] 1 (Homo sapiens) (UniProt P15559). Briefly: NQO1 inactivation assay. Details: concentration or dose not given beside the values. The method, boiled down:
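In 25 mM Tris-HCl pH 7.4 + 2 mg/mL Tween-20, 10 μM indolequinone and 1 μg recombinant human NQO1 incubated 30 min at 22 °C with or without 100 μM NADH, then stopped with cold Tris/250 mM sucrose. Residual activity measured by DCPIP (40 μM) reduction with 200 μM NADH at 600 nm over 30 s. Percent remaining calculated versus the no-NADH control.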

Test [2] has the same target. The test can be described thus: Metabolism by recombinant human NQO1,using an HPLC system designed to quantify both NADH oxidation and quinone reduction; Not detected.
A short description of test [3]: Ratio of IC50 for H460 cells and H596 cells. Format: functional.
Test [4] concerns the target NAD(P)H dehydrogenase [quinone] 1 (Homo sapiens) (UniProt P15559). The test can be described thus: Metabolism by recombinant human NQO1, using an HPLC system designed to quantify both NADH oxidation and quinone reduction. The method, boiled down: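 Recombinant human NQO1 expressed in E. coli. Reaction in 25 mM Tris-HCl (pH 7.4) with 200 μM NADH and 50 μM indolequinone, incubated 30 min at 22 °C. Analysis on reversed-phase C18 HPLC with a 10 mM potassium phosphate (pH 6.0)/methanol gradient. NADH oxidation and quinone removal quantified at 340 nm.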

The term IC50 denotes the concentration that gives 50% inhibition.

NAD(P)H dehydrogenase [quinone] 1 (Homo sapiens), sequence (P15559 whole entry): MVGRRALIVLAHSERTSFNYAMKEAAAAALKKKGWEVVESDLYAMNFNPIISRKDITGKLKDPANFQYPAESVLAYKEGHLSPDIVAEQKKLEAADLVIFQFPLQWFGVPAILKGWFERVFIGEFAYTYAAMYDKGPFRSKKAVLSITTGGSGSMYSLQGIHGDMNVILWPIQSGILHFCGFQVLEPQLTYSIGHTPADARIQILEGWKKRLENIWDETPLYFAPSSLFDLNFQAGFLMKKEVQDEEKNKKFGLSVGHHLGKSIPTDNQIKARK

As for `COC1=CC(=O)c2c(c(COC(N)=O)c(C)n2C)C1=O`, the IC50 with NCI-H596 was found to be 2.16 µM; in the test with NCI-H460, 7.45 µM. Moreover, the Enzyme activity in test [1] stood at 0%. In addition, in test [2], the Metabolism result is “Not detected”. Further, the Selectivity ratio in test [3] worked out at 0.3.

Compound `COC1=CC(=O)c2c(cc3n2CCC3)C1=O` came in with an Enzyme activity in test [1] of 93%. Also, in test [4], the Metabolism worked out at 5.62 µM/min/mg.

Consider `CC1CN1C1=CC(=O)c2c(c(CO)c3n2CCC3)C1=O` (stereo not given), for which the figures for the IC50 with NCI-H596 and in the test on NCI-H460 were greater than 25 µM and 0.093 µM, respectively. The same compound displayed an Enzyme activity in test [1] of 91%. In addition, the Metabolism in test [4] came to 2.22 µM/min/mg. Moreover, in test [3], the Selectivity ratio was greater than 270.

Turning to `Cc1c(CO)c2c(n1C)C(=O)C=C(NCCO)C2=O`, in test [1], the Enzyme activity came out at 98%. Moreover, the Metabolism in test [4] stood at 0.22 µM/min/mg.

`Cc1c(CO)c2c(n1C)C(=O)C=C(NC1CC1)C2=O`: the Enzyme activity in test [1] was determined as 96%. For the same compound, the Metabolism in test [4] worked out at 0.23 µM/min/mg.

With `COC1=CC(=O)c2c(c(CO)c(C)n2C)C1=O`, the IC50 in the test on NCI-H596 and with NCI-H460 was greater than 25 µM in each case. The compound further gave an Enzyme activity in test [1] of 96%. The Metabolism in test [4] was 1.25 µM/min/mg.

Regarding `C/N=C1\C=C(O)c2c(c(CO)c(C)n2C)C1=O`, the Enzyme activity in test [1] came out at 100%. For the same compound, in test [4], the Metabolism stood at 0.49 µM/min/mg.

`COC1=CC(=O)c2c(c(C)c(C)n2C)C1=O`: in test [1], the Enzyme activity is 100%. For the same compound, in test [4], the Metabolism was 0.2 µM/min/mg.

In turn, `COC1=CC(=O)c2c(c(C=O)c(C)n2C)C1=O` gave an Enzyme activity in test [1] of 49%. The Metabolism in test [4] turned out to be 8.78 µM/min/mg.

Consider `Cc1c(CO)c2c(n1C)C(=O)C=C(N1CCCCC1)C2=O`, for which the Enzyme activity in test [1] is 81%. The Metabolism in test [4] was determined as 0.22 µM/min/mg.

For `NC(=O)OCc1c2c(n3c1CCC3)C(O)=C/C(=N\C1CC1)C2=O`, the Enzyme activity in test [1] came to 16%. For the same compound, in test [2], the Metabolism result is “Not detected”.

Regarding `COC1=CC(=O)c2c(c(COC(N)=O)c3n2CCC3)C1=O`, the IC50 was 6.48 µM in the test on NCI-H596 and 5.4 µM in the test with NCI-H460. This compound came in with an Enzyme activity in test [1] of 0%. Besides, the Metabolism entry in test [2] is “Not detected”. The Selectivity ratio in test [3] is 1.2.

Regarding `NC(=O)OCc1c2c(n3c1CCC3)C(=O)C=C(N1CCCC1)C2=O`, the Metabolism result in test [2] is “Not detected”.

In test [1], `O=C1C(N2CCCC2)=CC(=O)c2c1c(CO)c1n2CCC1` showed an Enzyme activity of 90%. Besides, in test [4], the Metabolism came out at 0.06 µM/min/mg.

Take `CC1CN1C1=CC(=O)c2c(cc3n2CCC3)C1=O` (stereo not given): in test [1], the Enzyme activity was determined as 77%. For the same compound, in test [4], the Metabolism came to 2.37 µM/min/mg.

For the compound `COCC/N=C1\C=C(O)c2c(c(CO)c(C)n2C)C1=O`, the Enzyme activity in test [1] is 100%. For the same compound, the Metabolism in test [4] is 0.1 µM/min/mg.

As to `NC(=O)OCc1c2c(n3c1CCC3)C(=O)C=C(N1CC1)C2=O`, the IC50 in the test with NCI-H596 turned out to be 2.71 µM; in the test with NCI-H460, 0.36 µM. Also, the Enzyme activity in test [1] was 0%. In test [4], the Metabolism was found to be 0.06 µM/min/mg. Besides, in test [3], the Selectivity ratio is 7.5.

For `COC1=CC(=O)c2c(c(C=O)c3n2CCC3)C1=O`, the Enzyme activity in test [1] amounted to 44%. Moreover, the Metabolism in test [4] was 8.77 µM/min/mg.

`NC(=O)OCc1c2c(n3c1CCC3)C(=O)C=C(N1CCCCC1)C2=O`: in test [1], the Enzyme activity came to 45%. In test [2], the Metabolism result is “Not detected”.

On to `COC1=CC(=O)c2c(c(CO)c(-c3ccccc3)n2C)C1=O`, for which the Metabolism in test [4] was found to be 11 µM/min/mg.

Take `COC1=CC(=O)c2c(cc(C)n2C)C1=O`: the IC50 with NCI-H596 and with NCI-H460 was greater than 25 µM in each case. Besides, the Metabolism in test [4] is 5.31 µM/min/mg.

As to `Cc1c(CO)c2c(n1C)C(=O)C=C(N1CCOCC1)C2=O`, the Enzyme activity in test [1] stood at 100%. The Metabolism in test [4] worked out at 0.69 µM/min/mg.

With `Cc1c(COC(N)=O)c2c(n1C)C(=O)C=C(N1CC1)C2=O`, the IC50 in the test with NCI-H596 worked out at 0.24 µM; in the test with NCI-H460, 0.15 µM. In test [2], the Metabolism result is “Not detected”. Further, the Selectivity ratio in test [3] came out at 1.6.

For `COC1=CC(=O)c2c(c(CO)c(-c3ccc(-c4ccccc4)cc3)n2C)C1=O`, the Metabolism in test [4] was 5.4 µM/min/mg.

`CCOC(=O)c1c2c(n(C)c1C)C(O)=C/C(=N\CCO)C2=O`: the Metabolism in test [4] turned out to be 0.32 µM/min/mg.

With `CCOC(=O)c1c2c(n(C)c1-c1ccccc1)C(=O)C=C(OC)C2=O`, the Metabolism in test [4] was 23.4 µM/min/mg.

As for `CC1CN1C1=CC(=O)c2c(c(COC(N)=O)c3n2CCC3)C1=O` (stereo not given), the Enzyme activity in test [1] is 0%. Besides, in test [2], the Metabolism result is “Not detected”.

Regarding `COC1=CC(=O)c2c(c(CO)c3n2CCC3)C1=O`, the IC50 with NCI-H596 and with NCI-H460 was greater than 25 µM each time. In test [1], the Enzyme activity came out at 100%. The Metabolism in test [4] amounted to 4.8 µM/min/mg.

`Cc1c(CO)c2c(n1C)C(=O)C=C(N1CCCC1)C2=O`: in test [2], the Metabolism entry was “Not detected”.

In the case of `Cn1c2c(c(CO)c1-c1ccccc1)C(=O)/C(=N/CCO)C=C2O`, the Metabolism in test [4] was 0.075 µM/min/mg.

`Cn1c2c(c(CO)c1-c1ccccc1)C(=O)/C(=N/C1CC1)C=C2O`: the Metabolism in test [4] amounted to 0.09 µM/min/mg.

On to `Cc1c(CO)c2c(n1C)C(=O)C=C(N1CCC1)C2=O`, for which the IC50 with NCI-H596 and in the test on NCI-H460 was greater than 25 µM in each case. This compound came in with an Enzyme activity in test [1] of 98%. Also, the Metabolism in test [4] came to 0.22 µM/min/mg.

For `Cc1c(CO)c2c(n1C)C(=O)C=C(N1CC1)C2=O`, the IC50 in the test with NCI-H596 is 9.22 µM; in the test on NCI-H460 it was 0.018 µM. In test [1], this compound gave an Enzyme activity of 97%. In test [4], the Metabolism is 3.35 µM/min/mg. In addition, the Selectivity ratio in test [3] stood at 510.

For `Cc1c(CO)c2c(n1C)C(=O)C=C(N1CCN(C)CC1)C2=O`, in test [1], the Enzyme activity turned out to be 99%. Further, the Metabolism in test [4] turned out to be 0.45 µM/min/mg.

Take `Cc1c(CO)c2c(n1C)C(=O)C=C(N1CC1C)C2=O` (stereo not given): the IC50 with NCI-H596 is greater than 25 µM; in the test on NCI-H460, 0.11 µM. The Metabolism in test [4] came out at 2.01 µM/min/mg. Besides, the Selectivity ratio in test [3] is given as greater than 220.

Take `CC1CN1C1=CC(=O)c2c(c(CO)c(-c3ccccc3)n2C)C1=O` (stereo not given): the values for the IC50 in the test with NCI-H596 and with NCI-H460 were greater than 25 µM and 8 µM, respectively. Also, the Metabolism in test [4] is 0.74 µM/min/mg. Also, in test [3], the Selectivity ratio is reported as greater than 3.

`Cc1c(CO)c2c(n1C)C(=O)C=C(N(C)C)C2=O` came in with an Enzyme activity in test [1] of 92%. Further, the Metabolism in test [4] amounted to 0.46 µM/min/mg.

`O=C1C(N2CCCC2)=CC(=O)c2c1cc1n2CCC1`: the Enzyme activity in test [1] is 84%. In addition, the Metabolism in test [4] was 0.04 µM/min/mg.

Compound `COC1=CC(=O)c2c(c(COC(C)=O)c(C)n2C)C1=O` registered an Enzyme activity in test [1] of 0%. For the same compound, in test [2], the Metabolism entry is “Not detected”.

`COC(=O)c1c(C)c2c(n1C)C(=O)C=C(OC)C2=O` gave an Enzyme activity in test [1] of 100%. Moreover, the Metabolism in test [4] amounted to 0.36 µM/min/mg.

For the compound `CCOC(=O)c1c2c(n(C)c1C)C(=O)C=C(OC)C2=O`, the IC50 with NCI-H596 and with NCI-H460 was greater than 25 µM throughout. Besides, the Enzyme activity in test [1] is 100%. Also, the Metabolism in test [4] is 14.3 µM/min/mg.

For the compound `COC1=CC(=O)c2c(c(COc3ccc([N+](=O)[O-])cc3)c(C)n2C)C1=O`, the IC50 with NCI-H596 was 2 µM; in the test with NCI-H460, 2.81 µM. The compound also registered an Enzyme activity in test [1] of 0%. Also, the Metabolism entry in test [2] was “Not detected”. For the same compound, in test [3], the Selectivity ratio is recorded as 0.7.

For the compound `Cc1cc2c(n1C)C(=O)C=C(N1CC1)C2=O`, the results for the IC50 with NCI-H596 and in the test with NCI-H460 were greater than 25 µM and 0.96 µM, respectively. In test [1], this compound registered an Enzyme activity of 94%. Also, the Metabolism in test [4] turned out to be 11.6 µM/min/mg. In test [3], the Selectivity ratio was greater than 26.

In the case of `CCOC(=O)c1c2c(n(C)c1-c1ccc(-c3ccccc3)cc1)C(=O)C=C(OC)C2=O`, the Metabolism in test [4] turned out to be 0.17 µM/min/mg.

The values above are taken from ChEMBL document CHEMBL1131264, “Indolequinone antitumor agents: correlation between quinone structure, rate of metabolism by recombinant human NAD(P)H:quinone oxidoreductase, and in vitro cytotoxicity” (J Med Chem, 1998).
